Measurements from ChEMBL document CHEMBL3407476, “Design, synthesis and cytotoxic evaluation of 4-methylidenepyrazolidin-3-ones” (Eur J Med Chem, 2015).

Legend:
[1] = Cytotoxicity against human HL60 cells assessed as growth inhibition after 48 hrs by MTT assay; type: functional, cell-based; conditions: HL-60, 48 h
Method in brief: (§1)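 Leukemia cells in RPMI 1640 and MCF-7 in DMEM, both with 10% heat-inactivated FBS. HUVECs were grown per the supplier's protocol at passages 3–8. Cultures were kept at 37 °C in humidified 5% CO₂ and seeded at 8 × 10³ cells/well. After 24 h, compounds from fresh DMSO stocks were added over 10^-7 to 10^-3 M. Absorbance was read at 560 nm against untreated cells. IC50 came from concentration–response curves, as mean ± SD of at least three experiments.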

MCF7 = experiment: Cytotoxicity against human MCF7 cells assessed as growth inhibition after 48 hrs by MTT assay; type: functional, cell-based; conditions: MCF7, 48 h; method in brief: as §1
[2] = Cytotoxicity against human NALM6 cells assessed as growth inhibition after 48 hrs by MTT assay; type: functional, cell-based; conditions: NALM-6, 48 h; method in brief: as §1
HUVEC = experiment: Cytotoxicity against HUVEC assessed as growth inhibition after 48 hrs by MTT assay; type: cell-based; conditions: Homo sapiens; method in brief: as §1
[3] = Therapeutic index, ratio of IC50 for HUVEC to IC50 for human HL60 cells; type: cell-based, HL-60; conditions: HUVEC and HL60 cells, read-out: Ratio IC50
[4] = Therapeutic index, ratio of IC50 for HUVEC to IC50 for human NALM6 cells; type: cell-based, NALM-6; conditions: HUVEC and NALM6 cells, read-out: Ratio IC50

SMILES	IC50 [1] [µM]	IC50 (MCF7) [µM]	IC50 [2] [µM]	IC50 (HUVEC) [µM]	selectivity ratio [3]	selectivity ratio [4]
C=C1CN(C)N(c2ccccc2)C1=O	45.7	56	56			
C=C1CN(C)N(c2ccc(C)cc2)C1=O	65.7	59.1	90.1			
C=C1CN(C)N(c2ccc(Cl)cc2)C1=O	38.1	45.2	51.9			
C=C1CN(C)N(c2ccc(Br)cc2)C1=O	51.8	43.8	62			
C=C1C(=O)N(c2ccccc2)N(C)C1C (stereo not given)	531	153	412			
C=C1C(=O)N(c2ccccc2)N(C)C1CC (stereo not given)	750	185	576			
C=C1C(=O)N(c2ccccc2)N(C)C1CCCC (stereo not given)	460	235	432			
C=C1C(=O)N(c2ccccc2)N(C)C1CCCCCCCCC (stereo not given)	49.9	91.1	57.5			
C=C1C(=O)N(c2ccccc2)N(C)C1c1ccccc1 (stereo not given)	40.9	84.4	24.4			
C=C1C(=O)N(c2ccccc2)N(C)C1c1ccc(OC)cc1 (stereo not given)	37.3	75	49.3			
C=C1C(=O)N(c2ccccc2)N(c2ccccc2)C1C (stereo not given)	5.85	12.5	6.98	29.9	5	4
C=C1C(=O)N(c2ccccc2)N(c2ccccc2)C1CC (stereo not given)	8.89	20	14.9	23.9		
C=C1C(=O)N(c2ccccc2)N(c2ccccc2)C1CCCC (stereo not given)	8.92	25.2	29.1	27		
C=CC1C(=C)C(=O)N(c2ccccc2)N1c1ccccc1 (stereo not given)	1.32	5.1	0.74	2.73		4
C=C1C(=O)N(c2ccccc2)N(c2ccccc2)C1c1ccccc1 (stereo not given)	1.61	4.5	3.82	4.46		
C=C1C(=O)NC(C)C1c1ccc(Br)cc1 (stereo not given)	515		439			
